Tests used:
[1] = biological target: T1, Liver carboxylesterase 1 (Homo sapiens, UniProt P23141)
T1 sequence (P23141 whole entry): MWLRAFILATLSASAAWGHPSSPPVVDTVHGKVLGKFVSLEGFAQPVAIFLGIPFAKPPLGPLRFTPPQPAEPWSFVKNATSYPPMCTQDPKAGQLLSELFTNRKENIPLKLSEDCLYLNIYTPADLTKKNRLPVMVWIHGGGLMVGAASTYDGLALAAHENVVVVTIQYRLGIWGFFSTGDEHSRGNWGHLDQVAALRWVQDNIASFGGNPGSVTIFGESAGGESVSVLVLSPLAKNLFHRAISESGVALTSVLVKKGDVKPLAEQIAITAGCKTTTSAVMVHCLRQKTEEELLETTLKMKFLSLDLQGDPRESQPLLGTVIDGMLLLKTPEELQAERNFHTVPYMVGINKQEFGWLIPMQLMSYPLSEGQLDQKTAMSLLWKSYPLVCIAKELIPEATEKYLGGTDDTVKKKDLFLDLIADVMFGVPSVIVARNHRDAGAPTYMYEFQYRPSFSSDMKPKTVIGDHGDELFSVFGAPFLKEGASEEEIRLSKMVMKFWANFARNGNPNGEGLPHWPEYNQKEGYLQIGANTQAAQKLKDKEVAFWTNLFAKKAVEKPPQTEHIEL

[2] = Selectivity for rat recombinant FAAH over TGH
[3] = biological target: T2, Neutral cholesterol ester hydrolase 1 (Homo sapiens, UniProt Q6PIU2); assay: Inhibition of KIAA1363
T2 sequence (Q6PIU2 whole entry): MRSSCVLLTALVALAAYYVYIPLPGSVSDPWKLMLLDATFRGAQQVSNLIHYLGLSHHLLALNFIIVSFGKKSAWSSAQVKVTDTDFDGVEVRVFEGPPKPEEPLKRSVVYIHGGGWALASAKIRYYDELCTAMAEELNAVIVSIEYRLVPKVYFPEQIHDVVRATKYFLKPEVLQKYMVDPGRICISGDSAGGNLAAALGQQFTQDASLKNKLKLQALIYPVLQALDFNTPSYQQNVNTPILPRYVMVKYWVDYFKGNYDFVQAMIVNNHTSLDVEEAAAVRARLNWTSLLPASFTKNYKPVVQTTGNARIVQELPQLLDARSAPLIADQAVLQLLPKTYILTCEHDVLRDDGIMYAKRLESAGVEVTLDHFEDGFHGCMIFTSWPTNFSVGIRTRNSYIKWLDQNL

[4] = Selectivity for rat recombinant FAAH over KIAA1363
[5] = biological target: T3, Fatty-acid amide hydrolase 1 (Rattus norvegicus, UniProt P97612); assay: Inhibition of rat recombinant FAAH expressed in Escherichia coli
T3 sequence (P97612 whole entry): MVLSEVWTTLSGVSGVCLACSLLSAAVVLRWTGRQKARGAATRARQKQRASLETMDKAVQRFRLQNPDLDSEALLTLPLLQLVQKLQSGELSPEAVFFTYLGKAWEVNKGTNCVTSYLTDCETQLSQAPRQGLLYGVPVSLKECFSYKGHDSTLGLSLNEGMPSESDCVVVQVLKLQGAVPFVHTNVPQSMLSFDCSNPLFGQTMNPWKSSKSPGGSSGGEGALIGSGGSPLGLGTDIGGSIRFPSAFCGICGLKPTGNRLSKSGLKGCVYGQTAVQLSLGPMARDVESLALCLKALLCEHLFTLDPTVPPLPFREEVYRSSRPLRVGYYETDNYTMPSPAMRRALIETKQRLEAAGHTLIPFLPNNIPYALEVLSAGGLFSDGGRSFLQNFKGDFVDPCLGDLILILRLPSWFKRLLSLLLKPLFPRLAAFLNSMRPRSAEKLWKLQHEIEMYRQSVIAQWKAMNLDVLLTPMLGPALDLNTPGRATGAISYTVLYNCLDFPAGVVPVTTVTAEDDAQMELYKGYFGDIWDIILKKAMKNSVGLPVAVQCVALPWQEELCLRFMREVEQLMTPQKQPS

[6] = biological target: T4, Fatty-acid amide hydrolase 1 (Homo sapiens, UniProt O00519); assay: Inhibition of human recombinant FAAH expressed COS7 cells; format: cell-based, COS-7
T4 sequence (O00519 whole entry): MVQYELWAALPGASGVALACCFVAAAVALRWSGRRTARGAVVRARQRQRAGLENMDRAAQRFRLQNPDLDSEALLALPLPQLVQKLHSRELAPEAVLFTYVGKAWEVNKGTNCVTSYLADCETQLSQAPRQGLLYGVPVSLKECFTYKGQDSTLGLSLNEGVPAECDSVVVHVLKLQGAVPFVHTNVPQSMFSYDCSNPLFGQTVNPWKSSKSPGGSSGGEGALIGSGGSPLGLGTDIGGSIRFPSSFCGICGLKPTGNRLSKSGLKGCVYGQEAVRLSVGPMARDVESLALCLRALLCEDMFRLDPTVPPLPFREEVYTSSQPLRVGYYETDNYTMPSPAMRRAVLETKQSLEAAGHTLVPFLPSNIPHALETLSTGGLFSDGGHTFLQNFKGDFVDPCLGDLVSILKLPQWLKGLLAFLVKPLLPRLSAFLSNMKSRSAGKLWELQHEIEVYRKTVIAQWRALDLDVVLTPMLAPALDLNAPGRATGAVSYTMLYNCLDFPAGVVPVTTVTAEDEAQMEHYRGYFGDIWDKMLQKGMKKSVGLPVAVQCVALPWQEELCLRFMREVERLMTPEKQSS
Method in brief: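 Enzyme source was solubilized membrane lysate of COS-7 cells transiently transfected with full-length human FAAH cDNA. Substrate 10 µM 14C-oleamide in pH 9.0 Tris/EDTA/glycerol/Triton X-100/Hepes buffer at room temperature, with three inhibitor concentrations. Reactions quenched in 0.1 N HCl at three time points, then EtOAc extraction and TLC of oleamide versus oleic acid. Ki from Dixon plot.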

[7] = Selectivity for TGH over rat recombinant FAAH
[8] = biological target: T4, Fatty-acid amide hydrolase 1

| SMILES | IC50 [1] | Ratio IC50 [2] | IC50 [3] | Ratio IC50 [4] | IC50 [5] | Ki [5] | Ki [6] | Selectivity ratio [7] | Selectivity ratio [4] | Ki [8] |
| --- | --- | --- | --- | --- | --- | --- | --- | --- | --- | --- |
| O=C(CCc1ccc(-c2ccccc2)cc1)c1ncc(-c2cccc(-c3nnn[nH]3)n2)o1 | 7000 nM | 70 | > 100000 nM | > 1000 | 100 nM | 25 nM |  |  |  |  |
| O=C(CCCCCCc1ccccc1)c1ncc(-c2cccc(-c3nnn[nH]3)n2)o1 | > 100000 nM | > 200 | > 100000 nM | > 200 | 500 nM |  |  |  |  |  |
| O=C(O)c1cnc(C(=O)CCc2ccc(-c3ccccc3)cc2)o1 | 17000 nM | 850 | > 100000 nM | > 5000 | 20 nM | 10 nM |  |  |  |  |
| O=C(O)c1cccc(-c2cnc(C(=O)CCCCCCc3ccccc3)o2)n1 |  | > 1000 |  | > 1000 | 100 nM |  |  |  |  |  |
| O=C(CCc1ccc(Oc2ccccc2)cc1)c1ncc(C(F)(F)F)o1 |  |  |  |  |  | 2 nM | 1 nM |  |  |  |
| O=C(CCc1ccc(Oc2ccccc2)cc1)c1ncco1 | 30 nM | 0.06 | > 100000 nM | > 200 | 500 nM | 77 nM |  | 1 |  |  |
| O=C(O)c1cccc(-c2cnc(C(=O)CCc3ccc(Oc4ccccc4)cc3)o2)n1 | > 100000 nM | > 5000 | > 100000 nM | > 5000 | 20 nM |  |  |  |  |  |
| N#Cc1cnc(C(=O)CCc2ccc(Oc3ccccc3)cc2)o1 | 16 nM | 3 | 20000 nM | 4000 | 5 nM | 0.8 nM | 0.85 nM |  | > 1000 |  |
| O=C(O)c1cccc(-c2cnc(C(=O)CCc3ccc(COc4ccccc4)cc3)o2)n1 | 26000 nM | 650 | > 100000 nM | > 2500 | 40 nM |  |  |  |  |  |
| O=C(CCc1ccc(COc2ccccc2)cc1)c1ncc(C(F)(F)F)o1 |  |  |  |  |  | 0.8 nM | 0.67 nM |  |  |  |
| O=C(CCc1ccc(COc2ccccc2)cc1)c1ncco1 | 270 nM | 1 | > 100000 nM | > 370 | 270 nM | 25 nM |  | 1 |  |  |
| CCCCCCCC/C=C\CCCCCCCC(=O)c1ncco1 |  |  |  |  |  |  |  |  |  | 100 nM |
| N#Cc1cnc(C(=O)CCc2ccc(-c3ccccc3)cc2)o1 | 26 nM | 26 | 64000 nM | 64000 | 1 nM |  |  |  | > 1000 |  |
| O=C(CCc1ccc(Oc2ccccc2)cc1)c1ncc(-c2ccccn2)o1 | 200 nM |  | > 100000 nM |  | 2 nM |  |  |  |  |  |
| O=C(CCc1ccc(COc2ccccc2)cc1)c1ncc(-c2ccccn2)o1 | 2000 nM | 1000 | > 100000 nM | > 50000 | 2 nM |  |  |  |  |  |
| O=C(O)c1cccc(-c2cnc(C(=O)CCc3ccc(-c4ccccc4)cc3)o2)n1 | > 100000 nM | > 17000 | > 100000 nM | > 17000 | 6 nM |  |  |  |  |  |
| O=C(O)c1cnc(C(=O)CCc2ccc(Oc3ccccc3)cc2)o1 | 2400 nM | 30 | > 100000 nM | > 1250 | 80 nM | 41 nM |  |  |  |  |
| O=C(O)c1cnc(C(=O)CCc2ccc(COc3ccccc3)cc2)o1 | 37000 nM | 740 | > 100000 nM | > 2000 | 50 nM | 22 nM |  |  |  |  |
| O=C(O)c1cnc(C(=O)CCCCCCc2ccccc2)o1 | 2000 nM | 1000 |  | > 50000 | 2 nM |  |  |  |  |  |
| O=C(CCc1ccc(-c2ccccc2)cc1)c1ncco1 | 4.5 nM | 0.025 | > 100000 nM | > 550 | 180 nM | 16 nM |  | 1 |  |  |
| N#Cc1cnc(C(=O)CCc2ccc(COc3ccccc3)cc2)o1 | 100 nM | 50 | 19000 nM | 9500 | 2 nM | 0.5 nM | 0.51 nM |  | > 1000 |  |
| O=C(CCc1ccc(COc2ccccc2)cc1)c1ncc(-c2cccc(-c3nnn[nH]3)n2)o1 | 90000 nM | 500 | > 100000 nM | > 550 | 180 nM |  |  |  |  |  |
| O=C(CCc1ccc(-c2ccccc2)cc1)c1ncc(-c2ccccn2)o1 | 1200 nM |  | > 100000 nM |  |  |  |  |  |  |  |
